From ChEMBL document CHEMBL1149615, “Design, synthesis, and biological evaluation of LNA nucleosides as adenosine A3 receptor ligands” (Bioorg Med Chem, 2007)

What was measured:
Assay type in all cases: functional
[1] = target: T1, Adenosine receptor A3 (Homo sapiens, UniProt P0DMS8); experiment: Agonist activity at human adenosine A3 receptor after 15 to 30 mins
T1 sequence (P0DMS8 whole entry): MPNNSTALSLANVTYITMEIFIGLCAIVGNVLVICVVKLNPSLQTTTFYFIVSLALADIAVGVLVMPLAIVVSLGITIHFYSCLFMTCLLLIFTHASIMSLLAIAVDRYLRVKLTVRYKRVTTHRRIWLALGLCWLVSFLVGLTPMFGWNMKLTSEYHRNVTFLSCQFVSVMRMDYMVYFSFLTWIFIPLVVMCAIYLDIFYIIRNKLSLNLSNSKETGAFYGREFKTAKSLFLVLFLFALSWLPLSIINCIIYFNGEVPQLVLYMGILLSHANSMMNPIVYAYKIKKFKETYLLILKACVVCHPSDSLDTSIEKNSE
Summary of the method: (§1)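 AequoScreen cells expressing recombinant human A3 receptor and Gα16 were cultured at least one week, harvested with PBS-EDTA, and loaded overnight at room temperature with coelenterazine H in DMEM-F12 with 0.1% BSA. Cells were injected onto compound and aequorin luminescence was read. Duplicates at 100 µM–0.01 nM (eight concentrations) were normalised to saturating (EC100) IB-MECA to give EC50.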

[2] = target: T1, Adenosine receptor A3; experiment: (§2) Antagonist activity at human adenosine A3 receptor after 15 to 30 mins
[3] = target: T2, Adenosine receptor A3 (Homo sapiens) (UniProt P0DMS8); experiment: as §2
T2 sequence (whole entry): T1 sequence (P0DMS8 whole entry)

[4] = target: T3, Adenosine receptor A1 (Homo sapiens, UniProt P30542); experiment: Agonist activity at human adenosine A1 receptor
T3 sequence (P30542 whole entry): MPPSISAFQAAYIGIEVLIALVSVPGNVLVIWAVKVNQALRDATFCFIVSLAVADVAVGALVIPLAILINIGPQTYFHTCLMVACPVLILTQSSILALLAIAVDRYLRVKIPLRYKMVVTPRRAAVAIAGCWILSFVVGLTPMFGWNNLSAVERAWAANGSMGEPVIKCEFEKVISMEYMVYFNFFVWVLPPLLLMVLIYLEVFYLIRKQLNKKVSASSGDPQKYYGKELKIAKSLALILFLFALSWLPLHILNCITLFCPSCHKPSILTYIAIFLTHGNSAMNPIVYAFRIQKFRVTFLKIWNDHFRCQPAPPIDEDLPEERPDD
Summary of the method: (§3)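 Clones coexpressing mitochondrial apoaequorin and Gα16 were collected in PBS with 5 mM EDTA. They were loaded with 5 µM coelenterazine H for 4 h at room temperature, washed, and mixed with compound, and aequorin light was recorded for 30 s. Duplicates at eight concentrations from 3000 to 1 nM were fitted by sigmoidal nonlinear regression and expressed as percent of agonist response.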

[5] = target: T3, Adenosine receptor A1; experiment: Antagonist activity at human adenosine A1 receptor; summary of the method: as §3
[6] = target: T2, Adenosine receptor A3 (Homo sapiens); experiment: Agonist activity at human adenosine A3 receptor after 15 to 30 mins relative to IB-MECA; summary of the method: as §1

Row | Structure (SMILES) | EC50 [1] | IC50 [2] | Imax [3] | EC50 [4] | IC50 [5] | Emax [6]
1 | Nc1ncnc2c1ncn2[C@@H]1O[C@@]2(CO)CO[C@@H]1[C@@H]2O | > 100 µM | > 100 µM | – | – | – | –
2 | CNC(=O)[C@@]12CN[C@@H]([C@H](n3cnc4c(NCc5cccc(I)c5)ncnc43)O1)[C@@H]2O | > 100 µM | – | 100% | > 3 µM | > 3 µM | –
3 | CNC(=O)[C@H]1O[C@@H](n2cnc3c(N)ncnc32)[C@H](OC)[C@@H]1O | 0.453 µM | – | – | – | – | 100%
4 | CO[C@@H]1[C@H](O)[C@@H](CO)O[C@H]1n1cnc2c(NCc3cccc(I)c3)ncnc21 | > 100 µM | 0.0017 µM | 100% | > 3 µM | > 3 µM | –
5 | CNC(=O)[C@@]12CN[C@@H]([C@H](n3cnc4c(N)ncnc43)O1)[C@@H]2O | > 100 µM | 0.17 µM | 100% | – | – | –
6 | CNC(=O)[C@H]1O[C@@H](n2cnc3c(NCc4cccc(I)c4)ncnc32)[C@H](OC)[C@@H]1O | 0.0019 µM | – | – | > 3 µM | > 3 µM | 100%
7 | OC[C@@]12CO[C@@H]([C@H](n3cnc4c(NCc5cccc(I)c5)ncnc43)O1)[C@@H]2O | > 100 µM | 0.15 µM | 100% | – | – | –
8 | CO[C@@H]1[C@H](O)[C@@H](CO)O[C@H]1n1cnc2c(N)ncnc21 | > 100 µM | 0.015 µM | 100% | > 3 µM | > 3 µM | –
9 | CNC(=O)[C@@]12CO[C@@H]([C@H](n3cnc4c(NCc5cccc(I)c5)ncnc43)O1)[C@@H]2O | > 100 µM | > 100 µM | – | – | – | –
10 | OC[C@@]12CN[C@@H]([C@H](n3cnc4c(NCc5cccc(I)c5)ncnc43)O1)[C@@H]2O | > 100 µM | 0.0082 µM | 100% | > 3 µM | > 3 µM | –
11 | Nc1ncnc2c1ncn2[C@@H]1O[C@@]2(CO)CN[C@@H]1[C@@H]2O | > 100 µM | > 100 µM | – | – | – | –
12 | CNC(=O)[C@@]12CO[C@@H]([C@H](n3cnc4c(N)ncnc43)O1)[C@@H]2O | > 100 µM | > 100 µM | – | – | – | –
